Data set [1] has as its target T1, C-C chemokine receptor type 2 (Homo sapiens, UniProt P41597). As to the kind of experiment: Displacement of [125I]hMCP1 from human CCR2 receptor expressed in CHO cells. It is filed as cell-based. An outline of the steps:
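CHO cells expressing human CCR2b (5 × 10⁴) incubated 60 min at room temperature with ¹²⁵I-hMCP-1 (20–50 pM) plus varied competitor concentrations in 50 mM Hepes, 5 mM MgCl₂, 1 mM CaCl₂, pH 7.4. Stopped by filtration on polyethyleneimine-presoaked GF/B filters, washed with 25 mM Hepes pH 7.5/500 mM NaCl. IC50 is the average of triplicate measurements.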
(In general: Displacement assays read how much labelled ligand stays bound in the presence of the test substance.)
Target sequence in this assay (P41597 whole entry): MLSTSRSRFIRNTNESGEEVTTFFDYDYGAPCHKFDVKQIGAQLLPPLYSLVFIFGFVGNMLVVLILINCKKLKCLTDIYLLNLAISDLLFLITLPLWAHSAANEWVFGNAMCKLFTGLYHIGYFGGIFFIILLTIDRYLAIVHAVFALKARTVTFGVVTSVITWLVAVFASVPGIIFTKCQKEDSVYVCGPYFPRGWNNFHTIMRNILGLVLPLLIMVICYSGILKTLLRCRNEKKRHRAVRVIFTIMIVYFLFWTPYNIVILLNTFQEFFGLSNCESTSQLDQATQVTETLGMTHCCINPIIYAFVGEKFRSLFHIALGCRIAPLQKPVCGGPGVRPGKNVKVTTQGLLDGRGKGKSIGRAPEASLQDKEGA

For data set [2], the target named is T1, C-C chemokine receptor type 2. Put plainly: Displacement of [125I]hMCP1 from human CCR2 receptor expressed in CHO cells at 1 uM. It is filed as cell-based.
Target sequence in this assay (P41597 whole entry, looked up): as the sequence (P41597 whole entry) above
The nature of data set [3]: Cmax in Beagle dog at 2 mg/kg, po. The data set is classed as ADME, organism-based, Canis lupus familiaris. More on the design: dose 2 mg/kg, route oral. The following applies: in vivo.
The nature of data set [4]: Oral bioavailability in rhesus monkey at 2 mg/kg. The following applies: in vivo. It is filed as ADME, organism-based, Macaca mulatta.
The nature of data set [5]: Oral bioavailability in Beagle dog at 2 mg/kg. The data set is classed as ADME, organism-based, Canis lupus familiaris. Conditions: in vivo.
Data set [6] can be described thus: Tmax in Sprague-Dawley rat at 3 mg/kg, po. Conditions: in vivo. More on the design: dose 3 mg/kg, route oral. It is filed as ADME, organism-based.
Data set [7] can be described thus: Cmax in rhesus monkey at 2 mg/kg, po. The data set is classed as ADME, organism-based, Macaca mulatta. More on the design: dose 2 mg/kg, route oral. Conditions: in vivo.
The nature of data set [8]: AUC in Sprague-Dawley rat at 3 mg/kg, po. It is filed as ADME, organism-based. More on the design: dose 3 mg/kg, route oral. The following applies: plasma.
The nature of data set [9]: Oral bioavailability in Sprague-Dawley rat at 3 mg/kg. The following applies: in vivo. It is filed as ADME, organism-based.
The nature of data set [10]: AUC in Beagle dog at 2 mg/kg, po. It is filed as ADME, organism-based, Canis lupus familiaris. More on the design: dose 2 mg/kg, route oral. Conditions: plasma.
Data set [11] in a line: Cmax in Sprague-Dawley rat at 3 mg/kg, po. More on the design: dose 3 mg/kg, route oral. The following applies: in vivo. The data set is classed as ADME, organism-based.
Data set [12] is described as follows: Tmax in rhesus monkey at 2 mg/kg, po. More on the design: dose 2 mg/kg, route oral. The data set is classed as ADME, organism-based, Macaca mulatta. The following applies: in vivo.
Data set [13] is described as follows: Tmax in Beagle dog at 2 mg/kg, po. The data set is classed as ADME, organism-based, Canis lupus familiaris. More on the design: dose 2 mg/kg, route oral. The following applies: in vivo.
Data set [14] can be described thus: AUC in rhesus monkey at 2 mg/kg, po. The data set is classed as ADME, organism-based, Macaca mulatta. More on the design: dose 2 mg/kg, route oral. The following applies: plasma.

SMILES strings stand for the structures.

Turning to `CC1COCCC1N[C@@H]1CC[C@@](C(=O)NCc2cc(C(F)(F)F)cc(C(F)(F)F)c2)(C(C)C)C1` (stereo in doubt; 57), the IC50 (commonly the concentration needed to halve the response being measured) in [1] came to 42 nM.
In the case of `CC1COCC(C)C1N[C@@H]1CC[C@@](C(=O)NCc2cc(C(F)(F)F)cc(C(F)(F)F)c2)(C(C)C)C1` (some centres undefined), the IC50 in [1] came out at 7 nM.
On the same count and under the same terms, the value for `CC1COCCC1N[C@@H]1CC[C@@](C(=O)NCc2cc(C(F)(F)F)cc(C(F)(F)F)c2)(C(C)C)C1` (stereo in doubt; 59) was 1.2 nM.
`CC(C)[C@]1(C(=O)NCc2cc(C(F)(F)F)cc(C(F)(F)F)c2)CC[C@@H](NC2CCNCC2)C1` registered an Activity in data set [2] of 21%.
`CC(C)[C@]1(C(=O)NCc2cc(C(F)(F)F)cc(C(F)(F)F)c2)CC[C@@H](NC2CCSCC2)C1` came in with an IC50 in [1] of 22 nM.
With `CC(C)[C@]1(C(=O)NCc2cc(C(F)(F)F)cc(C(F)(F)F)c2)CC[C@@H](NC2CCOCC2)C1`, the half-maximal inhibitory concentration (IC50) in data set [1] came out at 4.6 nM.
`CCCC1COCCC1N[C@@H]1CC[C@@](C(=O)NCc2cc(C(F)(F)F)cc(C(F)(F)F)c2)(C(C)C)C1` (some centres undefined): the IC50 in data set [1] turned out to be 7.8 nM.
`CC(C)[C@]1(C(=O)NCc2cc(C(F)(F)F)cc(C(F)(F)F)c2)CC[C@@H](NC2CCc3ccccc3C2)C1` (some centres undefined) showed an IC50 in [1] of 239 nM.
`CC(C)[C@]1(C(=O)NCc2cc(C(F)(F)F)cc(C(F)(F)F)c2)CC[C@@H](NC2CCOCC2O)C1` (some centres undefined) displayed an IC50 in data set [1] of 51 nM.
In the case of `CC(C)[C@]1(C(=O)NCc2cc(C(F)(F)F)cc(C(F)(F)F)c2)CC[C@@H](NC2CCOCC2F)C1` (stereo in doubt; 63), the IC50 in data set [1] was found to be 259 nM.
Molecule `CC(C)[C@]1(C(=O)NCc2cc(C(F)(F)F)cc(C(F)(F)F)c2)CC[C@@H](NC2CCSC2)C1` (some centres undefined) gave an IC50 in data set [1] of 36 nM.
As to `CC(C)[C@]1(C(=O)NCc2cc(C(F)(F)F)cc(C(F)(F)F)c2)CC[C@@H](NC2CCOCC2F)C1` (stereo in doubt; 50), in data set [1], the IC50 stood at 6 nM.
Turning to `Cc1ccc(-c2ccc3c(c2)C=C(C(=O)Nc2ccc(C[N+](C)(C)C4CCOCC4)cc2)CCC3)cc1`, the concentration for half-maximal inhibition (IC50) in data set [1] came to 28 nM.
Still for that read-out and setting: to `CCC1COCCC1N[C@@H]1CC[C@@](C(=O)NCc2cc(C(F)(F)F)cc(C(F)(F)F)c2)(C(C)C)C1` (stereo in doubt; 61) belongs 5.6 nM.
Take `CC(C)[C@]1(C(=O)NCc2cc(C(F)(F)F)cc(C(F)(F)F)c2)CC[C@@H](NC2CCOCC2(C)C)C1` (some centres undefined): in data set [1], the IC50 came out at 230 nM.
For the molecule `CC1COCCC1N[C@@H]1CC[C@@](C(=O)NCc2cc(C(F)(F)F)cc(C(F)(F)F)c2)(C(C)C)C1` (stereo in doubt; 45), the IC50 in [1] was determined as 1.5 nM.
On the same count and under the same terms, the value for `CC(C)[C@]1(C(=O)NCc2cc(C(F)(F)F)cc(C(F)(F)F)c2)CC[C@@H](NC2CCOC2)C1` (some centres undefined) was 85 nM; that for `CC(C)[C@]1(C(=O)NCc2cc(C(F)(F)F)cc(C(F)(F)F)c2)CC[C@@H](NC2CCCOC2)C1` (some centres undefined) was 56 nM.
Turning to `CC(C)[C@]1(C(=O)NCc2cc(C(F)(F)F)cc(C(F)(F)F)c2)CC[C@@H](N[C@H]2CCOC[C@H]2C)C1`, the peak concentration (Cmax) (in general, the maximum level reached in the sampled fluid or tissue) in data set [3] stood at 422 nM; in [7], 4 nM; in data set [11], 735 nM. For the same molecule, the bioavailability (usually dose-corrected exposure relative to a reference, in per cent) in data set [4] turned out to be 2%; in data set [5], 28%; in data set [9], 42%. In addition, the results for the Tmax in data set [6], in [12] and in data set [13] were 15 min, 60 min and 45 min, respectively. Besides, the AUC (as a rule, concentration integrated over time) came out at 0.76 µM·h in [8], 0.62 µM·h in [10] and 0.01 µM·h in data set [14].
In [1], `CCC1COCCC1N[C@@H]1CC[C@@](C(=O)NCc2cc(C(F)(F)F)cc(C(F)(F)F)c2)(C(C)C)C1` (stereo in doubt; 62) had an IC50 of 3 nM.
Still for that read-out and setting: to `CC1CC(N[C@@H]2CC[C@@](C(=O)NCc3cc(C(F)(F)F)cc(C(F)(F)F)c3)(C(C)C)C2)CCO1` (some centres undefined) belongs 28 nM; to `CC(C)[C@]1(C(=O)NCc2cc(C(F)(F)F)cc(C(F)(F)F)c2)CC[C@@H](NC2CCOCC2F)C1` (stereo in doubt; 64), 14.3 nM; to `CC(C)[C@]1(C(=O)NCc2cc(C(F)(F)F)cc(C(F)(F)F)c2)CC[C@@H](NC2CCCCCC2)C1`, 175 nM.
In data set [1], `CC(C)[C@]1(C(=O)NCc2cc(C(F)(F)F)cc(C(F)(F)F)c2)CC[C@@H](NCC2CCOCC2)C1` displayed an IC50 of 362 nM.
Molecule `CC(C)[C@]1(C(=O)NCc2cc(C(F)(F)F)cc(C(F)(F)F)c2)CC[C@@H](NC2CCc3ccccc32)C1` (some centres undefined) gave an IC50 in data set [1] of 77 nM.
Molecule `CC(C)[C@]1(C(=O)NCc2cc(C(F)(F)F)cc(C(F)(F)F)c2)CC[C@@H](NC2CCCOCC2)C1` (some centres undefined) showed an IC50 in [1] of 30 nM.
Molecule `CC(C)[C@]1(C(=O)NCc2cc(C(F)(F)F)cc(C(F)(F)F)c2)CC[C@@H](NC2CCOc3ccccc32)C1` (some centres undefined) gave a half-inhibitory concentration (IC50) in data set [1] of 419 nM.
For `CC(C)[C@]1(C(=O)NCc2cc(C(F)(F)F)cc(C(F)(F)F)c2)CC[C@@H](NC2Cc3ccccc3C2)C1`, in data set [1], the IC50 amounted to 187 nM.
Molecule `CC(C)[C@]1(C(=O)NCc2cc(C(F)(F)F)cc(C(F)(F)F)c2)CC[C@@H](NC2CCCC2)C1` gave an IC50 in [1] of 156 nM.
`CC(C)[C@]1(C(=O)NCc2cc(C(F)(F)F)cc(C(F)(F)F)c2)CC[C@@H](NC2CCCCC2)C1` registered an IC50 in [1] of 64 nM.
The same measure, in the same setting: to `CC(C)[C@]1(C(=O)NCc2cc(C(F)(F)F)cc(C(F)(F)F)c2)CC[C@@H](NC2CCOCC2C2CC2)C1` (some centres undefined) belongs 123 nM; to `CC(C)[C@]1(C(=O)NCc2cc(C(F)(F)F)cc(C(F)(F)F)c2)CC[C@@H](NC2CCOCC2C(F)(F)F)C1` (some centres undefined), 5.5 nM; to `CC(C)[C@]1(C(=O)NCc2cc(C(F)(F)F)cc(C(F)(F)F)c2)CC[C@@H](NC2CCS(=O)(=O)CC2)C1`, 631 nM.
As for `CCC1COCCC1N[C@@H]1CC[C@@](C(=O)NCc2cc(C(F)(F)F)cc(C(F)(F)F)c2)(C(C)C)C1` (stereo in doubt; 60), the concentration for half-maximal inhibition (IC50) in [1] worked out at 141 nM.
Still for that read-out and setting: to `CC(C)[C@]1(C(=O)NCc2cc(C(F)(F)F)cc(C(F)(F)F)c2)CC[C@@H](NC2CCC2)C1` belongs 193 nM; to `CCC1COCCC1N[C@@H]1CC[C@@](C(=O)NCc2cc(C(F)(F)F)cc(C(F)(F)F)c2)(C(C)C)C1` (stereo in doubt; 46), 3 nM.
Still for that read-out and setting: the value for `CC1COCCC1N[C@@H]1CC[C@@](C(=O)NCc2cc(C(F)(F)F)cc(C(F)(F)F)c2)(C(C)C)C1` (stereo in doubt; 58) was 4 nM.
`CC(C)[C@]1(C(=O)NCc2cc(C(F)(F)F)cc(C(F)(F)F)c2)CC[C@@H](NC2CCOCC2(O)C(F)(F)F)C1` (some centres undefined) had an IC50 in data set [1] of 765 nM.

Source of the values: ChEMBL document CHEMBL1153317, “Design, synthesis, and structure-activity relationship of novel CCR2 antagonists” (Bioorg Med Chem Lett, 2009).
